From ChEMBL document CHEMBL4354843, “Structure-Based Design of a Potent and Selective Covalent Inhibitor for SRC Kinase That Targets a P-Loop Cysteine” (J Med Chem, 2020) come the findings set out here.

In assay [1] the target is Tyrosine-protein kinase JAK1 (Homo sapiens) (UniProt P23458). In words: Binding affinity to wild-type human partial length JAK1 JH2 pseudokinase domain (R537 to D855 residues) expressed in mammalian expression system assessed as residual binding level at 1 uM by Kinomescan method relative to control.
For assay [2], the target named is Dual specificity tyrosine-phosphorylation-regulated kinase 1B (Homo sapiens) (UniProt Q9Y463). Kind of assay: Binding affinity to wild-type human full length DYRK1B (M1 to S629 residues) expressed in bacterial expression system assessed as residual binding level at 1 uM by Kinomescan method relative to control. In a few lines:
(§1)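 Active-site-directed KinomeScan competition binding panel covering 468 kinases, compound tested at 1 μM. Each readout is the kinase signal remaining with compound, expressed as a percentage of the DMSO control. […]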

For assay [3], the target named is Serine/threonine-protein kinase Nek1 (Homo sapiens) (UniProt Q96PY6). Kind of assay: Binding affinity to wild-type human partial length NEK1 (M1 to K278 residues) expressed in bacterial expression system assessed as residual binding level at 1 uM by Kinomescan method relative to control.
The target in assay [4] is Serine/threonine-protein kinase MAK (Homo sapiens) (UniProt P20794). Kind of assay: Binding affinity to wild-type human partial length MAK (M1 to P314 residues) expressed in bacterial expression system assessed as residual binding level at 1 uM by Kinomescan method relative to control. A digest of the protocol: (§2)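 Active-site-directed competition binding panel of 468 kinases (KinomeScan), compound at 1 μM. The read-out is kinase remaining bound, given as a percentage of the DMSO control. […]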

The test system of assay [5] is Leucine-rich repeat serine/threonine-protein kinase 2 (Homo sapiens), Q5S007 [G2019S]. Kind of assay: Binding affinity to human partial length LRRK2 G2019S mutant (H970 to E2527 residues) expressed in mammalian expression system assessed as residual binding level at 1 uM by Kinomescan method relative to control. In a few lines:
(§3)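 KinomeScan active site-directed competition binding panel (468 kinases), compound tested at 1 μM. Result expressed as remaining kinase signal versus DMSO control (percent of control).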

The subject of assay [6] is Receptor-type tyrosine-protein kinase FLT3 (Homo sapiens), P36888 [UNDEFINED MUTATION]. Kind of assay: Binding affinity to human partial length FLT3 ITD/F691L double mutant expressed in bacterial expression system assessed as residual binding level at 1 uM by Kinomescan method relative to control. A digest of the protocol:
as §3

Assay [7] concerns Receptor-type tyrosine-protein kinase FLT3 (Homo sapiens), P36888 [R834Q]. In words: Binding affinity to human partial length FLT3 R834Q mutant (V592 to Y969 residues) expressed in mammalian expression system assessed as residual binding level at 1 uM by Kinomescan method relative to control. A digest of the protocol: as §3
Assay [8] deals with Cyclin-dependent kinase 8 (Homo sapiens) (UniProt P49336). In words: Binding affinity to wild-type human partial length CDK8 (M1 to T360 residues) expressed in bacterial expression system assessed as residual binding level at 1 uM by Kinomescan method relative to control.
Assay [9] concerns the target Ephrin type-B receptor 6 (Homo sapiens) (UniProt O15197). Kind of assay: Binding affinity to wild-type human partial length EPHB6 (Q634 to P948 residues) expressed in mammalian expression system assessed as residual binding level at 1 uM by Kinomescan method relative to control. A digest of the protocol: as §2
Assay [10] concerns the target Cyclin-dependent kinase 11A (Homo sapiens) (UniProt Q9UQ88). In words: Binding affinity to wild-type human partial length CDC2L2 (D391 to K730 residues) expressed in bacterial expression system assessed as residual binding level at 1 uM by Kinomescan method relative to control.
The target in assay [11] is Activin receptor type-2B (Homo sapiens) (UniProt Q13705). In words: Binding affinity to wild-type human ACVR2B (H169 to D504 residues) expressed in bacterial expression system assessed as residual binding level at 1 uM by Kinomescan method relative to control. A digest of the protocol: as §1
Assay [12] addresses cAMP-dependent protein kinase catalytic subunit alpha (Homo sapiens) (UniProt P17612). In words: Binding affinity to wild-type human partial length PKAC-alpha (G10 to F351 residues) expressed in bacterial expression system assessed as residual binding level at 1 uM by Kinomescan method relative to control.
Assay [13] concerns the target 3-phosphoinositide-dependent protein kinase 1 (Homo sapiens) (UniProt O15530). In words: Binding affinity to wild-type human full length PDPK1 (M1 to Q556 residues) expressed in bacterial expression system assessed as residual binding level at 1 uM by Kinomescan method relative to control. In a few lines: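 KinomeScan, an active site-directed competition binding panel of 468 kinases. The test compound was at 1 μM. The readout is remaining kinase binding as a percentage of the DMSO control. Scores above 35% were treated as weak binding and not listed.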

Assay [14] deals with Inhibitor of nuclear factor kappa-B kinase subunit beta (Homo sapiens) (UniProt O14920). Kind of assay: Binding affinity to wild-type human full length IKK-beta (M1 to S756 residues) expressed in mammalian expression system assessed as residual binding level at 1 uM by Kinomescan method relative to control. In a few lines:
as §1

In assay [15] the test system is Tyrosine-protein kinase ABL1 (Homo sapiens), P00519 [Q252H]. In words: Binding affinity to human phosphorylated ABL1 Q252H mutant expressed in mammalian expression system assessed as residual binding level at 1 uM by Kinomescan method relative to control. In a few lines: as §1
In assay [16] the target is Serine/threonine-protein kinase MRCK beta (Homo sapiens) (UniProt Q9Y5S2). In words: Binding affinity to wild-type human partial length MRCKB (L56 to S417 residues) expressed in bacterial expression system assessed as residual binding level at 1 uM by Kinomescan method relative to control.
Assay [17] concerns the target Phosphatidylinositol 5-phosphate 4-kinase type-2 gamma (Homo sapiens) (UniProt Q8TBX8). In words: Binding affinity to wild-type human partial length PIP5K2C (M1 to A421 residues) expressed in mammalian expression system assessed as residual binding level at 1 uM by Kinomescan method relative to control.
Assay [18] addresses Tyrosine-protein kinase TXK (Homo sapiens) (UniProt P42681). Kind of assay: Binding affinity to wild-type human partial length TXK (L238 to W527 residues) expressed in bacterial expression system assessed as residual binding level at 1 uM by Kinomescan method relative to control. A digest of the protocol:
(§4)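 Active site-directed competition binding panel (KinomeScan, 468 kinases). Test compound at 1 μM. Read-out is kinase binding remaining versus DMSO control, expressed as percent of control. Scores above 35% are treated as weak binding.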

Assay [19] has as its target Serine/threonine-protein kinase WNK2 (Homo sapiens) (UniProt Q9Y3S1). Kind of assay: Binding affinity to wild-type human partial length WNK2 (V47 to D482 residues) expressed in mammalian expression system assessed as residual binding level at 1 uM by Kinomescan method relative to control. In a few lines:
as §4

The target of assay [20] is Cyclin-dependent kinase 15 (Homo sapiens) (UniProt Q96Q40). Kind of assay: Binding affinity to wild-type human full length PFTAIRE2 (M1 to W384 residues) expressed in bacterial expression system assessed as residual binding level at 1 uM by Kinomescan method relative to control. In a few lines: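 Active-site-directed competition binding panel (KinomeScan) covering 468 kinases. Test agent was screened at 1 μM. The read-out is the remaining kinase signal expressed relative to a DMSO control. Scores above 35%, taken as weak binding, were not reported.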

Sequence of Cyclin-dependent kinase 11A (Homo sapiens) (Q9UQ88 whole entry, the tested form may be a part): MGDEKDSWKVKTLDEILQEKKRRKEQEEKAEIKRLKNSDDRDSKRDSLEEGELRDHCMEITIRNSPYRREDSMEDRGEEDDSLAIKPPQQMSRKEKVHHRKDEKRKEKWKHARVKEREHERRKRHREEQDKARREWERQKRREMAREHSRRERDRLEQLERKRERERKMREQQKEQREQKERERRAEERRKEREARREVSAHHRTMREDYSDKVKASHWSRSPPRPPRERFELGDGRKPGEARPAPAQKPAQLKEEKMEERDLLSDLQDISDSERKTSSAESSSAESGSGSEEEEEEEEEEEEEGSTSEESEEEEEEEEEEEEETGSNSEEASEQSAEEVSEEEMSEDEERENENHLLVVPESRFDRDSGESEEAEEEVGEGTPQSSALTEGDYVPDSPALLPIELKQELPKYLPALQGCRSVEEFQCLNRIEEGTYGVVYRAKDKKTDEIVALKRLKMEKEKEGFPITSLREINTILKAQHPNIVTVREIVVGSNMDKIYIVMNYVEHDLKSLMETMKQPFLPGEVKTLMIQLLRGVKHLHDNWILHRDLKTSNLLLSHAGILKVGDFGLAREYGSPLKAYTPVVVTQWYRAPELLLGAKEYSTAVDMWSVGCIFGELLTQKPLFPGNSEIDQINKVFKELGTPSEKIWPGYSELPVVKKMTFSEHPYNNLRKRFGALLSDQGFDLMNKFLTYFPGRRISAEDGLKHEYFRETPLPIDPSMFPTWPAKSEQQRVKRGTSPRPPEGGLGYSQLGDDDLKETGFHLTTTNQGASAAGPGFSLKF
Sequence of Serine/threonine-protein kinase Nek1 (Homo sapiens) (Q96PY6 whole entry, the tested form may be a part): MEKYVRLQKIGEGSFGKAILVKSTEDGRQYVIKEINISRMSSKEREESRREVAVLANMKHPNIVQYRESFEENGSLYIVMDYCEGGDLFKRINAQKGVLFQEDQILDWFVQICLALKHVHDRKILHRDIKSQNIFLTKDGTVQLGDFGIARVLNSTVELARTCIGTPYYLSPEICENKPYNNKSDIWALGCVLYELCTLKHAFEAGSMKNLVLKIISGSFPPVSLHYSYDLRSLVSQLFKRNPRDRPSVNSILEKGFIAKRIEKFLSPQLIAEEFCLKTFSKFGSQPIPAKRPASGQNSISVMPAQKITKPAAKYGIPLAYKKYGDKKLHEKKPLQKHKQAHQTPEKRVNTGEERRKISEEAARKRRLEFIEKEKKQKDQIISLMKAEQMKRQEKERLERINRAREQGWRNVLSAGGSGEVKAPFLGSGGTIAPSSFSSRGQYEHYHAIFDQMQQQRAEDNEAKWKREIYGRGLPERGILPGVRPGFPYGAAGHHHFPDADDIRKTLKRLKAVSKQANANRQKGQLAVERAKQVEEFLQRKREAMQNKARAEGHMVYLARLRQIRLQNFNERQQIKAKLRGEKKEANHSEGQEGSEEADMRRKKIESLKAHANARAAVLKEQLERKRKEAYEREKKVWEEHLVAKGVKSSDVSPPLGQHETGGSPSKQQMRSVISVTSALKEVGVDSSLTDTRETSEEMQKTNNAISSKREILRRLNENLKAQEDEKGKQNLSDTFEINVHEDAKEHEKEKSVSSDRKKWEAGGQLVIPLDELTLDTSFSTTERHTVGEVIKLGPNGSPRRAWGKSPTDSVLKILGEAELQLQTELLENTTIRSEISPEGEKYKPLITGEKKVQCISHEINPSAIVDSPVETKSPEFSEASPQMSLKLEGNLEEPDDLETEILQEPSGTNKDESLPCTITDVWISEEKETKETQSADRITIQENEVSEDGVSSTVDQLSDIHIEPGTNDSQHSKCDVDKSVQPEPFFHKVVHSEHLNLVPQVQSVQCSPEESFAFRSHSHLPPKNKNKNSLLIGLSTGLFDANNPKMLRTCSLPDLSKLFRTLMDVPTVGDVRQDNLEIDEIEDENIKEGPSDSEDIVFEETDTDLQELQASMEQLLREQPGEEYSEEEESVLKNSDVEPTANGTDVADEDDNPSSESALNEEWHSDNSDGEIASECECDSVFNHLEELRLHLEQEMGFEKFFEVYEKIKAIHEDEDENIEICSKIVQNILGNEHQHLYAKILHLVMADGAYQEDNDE
Sequence of Cyclin-dependent kinase 8 (Homo sapiens) (P49336 whole entry, the tested form may be a part): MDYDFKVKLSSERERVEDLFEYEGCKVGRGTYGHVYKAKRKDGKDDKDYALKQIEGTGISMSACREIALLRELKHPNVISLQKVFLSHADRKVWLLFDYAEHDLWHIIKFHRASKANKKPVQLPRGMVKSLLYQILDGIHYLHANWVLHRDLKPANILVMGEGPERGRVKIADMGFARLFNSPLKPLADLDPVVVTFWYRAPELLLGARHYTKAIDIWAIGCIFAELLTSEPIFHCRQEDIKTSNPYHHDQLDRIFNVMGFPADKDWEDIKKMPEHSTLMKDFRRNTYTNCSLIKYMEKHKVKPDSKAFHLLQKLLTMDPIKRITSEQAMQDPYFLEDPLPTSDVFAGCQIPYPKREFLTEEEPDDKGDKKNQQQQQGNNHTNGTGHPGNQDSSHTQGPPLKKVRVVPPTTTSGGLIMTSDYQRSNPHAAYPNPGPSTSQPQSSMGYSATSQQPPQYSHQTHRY
Sequence of Tyrosine-protein kinase TXK (Homo sapiens) (P42681 whole entry, the tested form may be a part): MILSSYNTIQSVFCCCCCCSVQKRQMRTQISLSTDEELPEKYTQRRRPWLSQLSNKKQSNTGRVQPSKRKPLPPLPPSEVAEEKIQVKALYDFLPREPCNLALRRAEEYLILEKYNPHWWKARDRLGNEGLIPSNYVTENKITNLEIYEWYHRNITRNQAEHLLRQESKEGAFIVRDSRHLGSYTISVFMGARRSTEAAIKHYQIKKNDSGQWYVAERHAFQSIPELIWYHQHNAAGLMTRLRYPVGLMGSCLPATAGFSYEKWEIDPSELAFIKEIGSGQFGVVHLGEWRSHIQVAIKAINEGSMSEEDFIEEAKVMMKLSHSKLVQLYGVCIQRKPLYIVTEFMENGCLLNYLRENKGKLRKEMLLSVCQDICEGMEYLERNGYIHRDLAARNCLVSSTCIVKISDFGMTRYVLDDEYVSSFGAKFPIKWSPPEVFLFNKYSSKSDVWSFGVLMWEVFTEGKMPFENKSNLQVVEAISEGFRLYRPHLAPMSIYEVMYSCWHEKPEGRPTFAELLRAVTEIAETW
Sequence of Serine/threonine-protein kinase MRCK beta (Homo sapiens) (Q9Y5S2 whole entry, the tested form may be a part): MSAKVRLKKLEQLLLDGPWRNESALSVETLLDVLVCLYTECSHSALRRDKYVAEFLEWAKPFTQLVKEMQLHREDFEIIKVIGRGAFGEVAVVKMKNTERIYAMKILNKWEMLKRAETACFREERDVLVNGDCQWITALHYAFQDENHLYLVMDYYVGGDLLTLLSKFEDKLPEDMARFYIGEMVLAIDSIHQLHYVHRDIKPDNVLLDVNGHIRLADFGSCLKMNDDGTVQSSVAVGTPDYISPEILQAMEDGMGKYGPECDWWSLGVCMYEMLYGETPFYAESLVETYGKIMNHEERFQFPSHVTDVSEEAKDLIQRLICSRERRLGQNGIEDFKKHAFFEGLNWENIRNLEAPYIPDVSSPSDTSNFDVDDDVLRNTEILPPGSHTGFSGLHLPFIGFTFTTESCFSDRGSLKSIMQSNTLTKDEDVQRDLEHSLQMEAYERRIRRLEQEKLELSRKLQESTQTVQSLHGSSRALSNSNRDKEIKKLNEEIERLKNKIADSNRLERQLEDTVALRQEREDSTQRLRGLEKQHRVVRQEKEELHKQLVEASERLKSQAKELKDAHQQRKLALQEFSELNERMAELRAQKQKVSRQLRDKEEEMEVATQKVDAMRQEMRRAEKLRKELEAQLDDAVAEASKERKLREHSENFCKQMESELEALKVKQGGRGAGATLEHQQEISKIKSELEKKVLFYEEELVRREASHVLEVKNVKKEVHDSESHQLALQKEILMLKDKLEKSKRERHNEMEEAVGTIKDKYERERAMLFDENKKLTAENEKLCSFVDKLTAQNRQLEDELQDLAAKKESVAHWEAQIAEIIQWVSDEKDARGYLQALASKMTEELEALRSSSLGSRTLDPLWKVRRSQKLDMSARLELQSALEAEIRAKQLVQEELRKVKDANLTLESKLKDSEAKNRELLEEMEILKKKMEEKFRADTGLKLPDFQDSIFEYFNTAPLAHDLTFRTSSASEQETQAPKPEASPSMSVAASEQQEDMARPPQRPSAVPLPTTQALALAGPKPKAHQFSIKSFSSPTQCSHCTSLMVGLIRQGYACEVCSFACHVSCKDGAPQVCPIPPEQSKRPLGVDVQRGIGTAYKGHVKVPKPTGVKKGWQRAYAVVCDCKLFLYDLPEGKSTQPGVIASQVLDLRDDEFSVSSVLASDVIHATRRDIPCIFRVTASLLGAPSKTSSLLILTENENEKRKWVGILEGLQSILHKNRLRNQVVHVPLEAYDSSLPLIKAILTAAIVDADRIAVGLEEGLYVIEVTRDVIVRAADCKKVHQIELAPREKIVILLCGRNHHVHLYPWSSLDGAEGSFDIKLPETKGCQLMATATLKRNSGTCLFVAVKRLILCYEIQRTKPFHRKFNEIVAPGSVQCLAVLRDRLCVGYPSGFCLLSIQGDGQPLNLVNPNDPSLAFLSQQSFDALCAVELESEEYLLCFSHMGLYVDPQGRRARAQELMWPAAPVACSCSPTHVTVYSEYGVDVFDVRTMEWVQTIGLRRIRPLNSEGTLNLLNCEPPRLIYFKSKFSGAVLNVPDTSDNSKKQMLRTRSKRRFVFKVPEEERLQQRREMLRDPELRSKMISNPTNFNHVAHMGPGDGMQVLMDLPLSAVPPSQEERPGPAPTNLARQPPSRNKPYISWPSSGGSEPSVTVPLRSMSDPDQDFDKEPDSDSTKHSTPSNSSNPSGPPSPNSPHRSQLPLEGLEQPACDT

For the molecule `C=CC(=O)Nc1ccccc1Nc1nc(Nc2ccc(N3CCN(C)CC3)cc2)ncc1C(=O)Nc1c(C)cccc1Cl`, the Activity is 100% in assay [1]; 74% in assay [2]; 100% in [3]; 70% in [4]; 100% in assay [5]; 85% in assay [6]. Also, the Activity came out at 100% in assay [7]; 100% in assay [8]; 6% in assay [9]; 100% in assay [10]; 100% in [11]; 100% in [12]. Moreover, the Activity in assay [13] is 93%; in assay [14] it was 100%; in assay [15], 0.7%; in assay [16], 100%; in [17], 100%; in assay [18] it was 17%. In addition, the results for the Activity in [19] and in assay [20] were 64% and 100%, respectively.
